Experimental data: ChEMBL document CHEMBL1817588, “Design and synthesis of 1,3-biarylsulfanyl derivatives as new anti-breast cancer agents” (Bioorg Med Chem, 2011)
Calls of active or inactive are those of the source. No cut-off for these calls is given here.

Key:
Ishikawa [1] = test: Antiproliferative activity against human Ishikawa cells expressing estrogen receptor after 48 hrs by MTT assay; type: functional, cell-based
Outline: (§1)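 Cells seeded at 1×10^4/well in DMEM with 10% FBS for 24 h at 37 °C, then exposed to compounds for 48 h. MTT (5 mg/mL) added for 4 h. Formazan dissolved in DMSO and absorbance read at 540 nm. Routine culture used DMEM with 10% FBS, 5% CO2, reduced to 2% FBS for growth inhibition.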

MDA-MB-231 [2] = test: Antiproliferative activity against estrogen receptor-deficient human MDA-MB-231 cells […] after 48 hrs by MTT assay; type: functional, cell-based; details: MDA-MB-231, 48 h; outline: as §1
MCF7 [3] = test: Antiproliferative activity against human MCF7 cells expressing estrogen receptor at 50 uM after 48 hrs by MTT assay; type: functional, cell-based
MCF7 [4] = test: Antiproliferative activity against human MCF7 cells expressing estrogen receptor after 48 hrs by MTT assay; type: functional, cell-based; details: MCF7, 48 h; outline: as §1
HEK293 [5] = test: Antiproliferative activity against human HEK293 cells after 48 hrs by MTT assay; type: cell-based; details: HEK293, 48 h; outline: as §1
Rattus norvegicus [6] = organism: Rattus norvegicus; test: Displacement of [3H]-estradiol from estrogen receptor in rat uteri after 18 hrs by scintillation counting relative to 17beta-estradiol
Outline: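 Cytosol from uteri of immature 20–21-day-old rats, in TEA buffer pH 7.4 (10 mM Tris, 1.5 mM EDTA, 0.02% azide). Incubated in triplicate with fixed 3H-estradiol ± competitor (DMF ≤5% final) for 18 h at 4 °C. Free ligand removed with dextran-coated charcoal (15 min, 800g 10 min), then supernatant counted. RBA taken at 50% inhibition from the bound-versus-log concentration plot.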

Rattus norvegicus [7] = test: Estrogenic activity in Sprague-Dawley rat assessed as increase in uterine weight administered as po daily once for 3 days relative to control; type: functional; parameters: concentration or dose not given beside the values
Outline: (§2)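 Immature female Sprague-Dawley rats given oral dosing once daily for 3 days on days 28–30 of age. Antiestrogenic arm co-dosed ethynylestradiol 0.02 mg/kg in 10% ethanol-water. Autopsy 24 h after last dose (day 31). Uterus excised, blotted and weighed, with vaginal opening and cornification also scored. Inhibition computed as (E − T)×100/E versus ethynylestradiol alone. Estrogenic gain expressed as percent increase over vehicle control.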

Rattus norvegicus [8] = test: Antiestrogenic activity in Sprague-Dawley rat assessed as inhibition of uterine weight gain administered as po daily once for 3 days relative to 17alpha-ethynylestradiol; type: functional; outline: as §2
Rattus norvegicus [9] = test: Antiimplantation activity in Sprague-Dawley albino rat at 20 mg/kg, po after 10 days; type: functional
Outline: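 Sperm-positive adult Sprague-Dawley females (180–220 g) mated with proven-fertile males. Compounds given orally as a gum acacia suspension on days 1–5 post-coitum, 5–7 animals per group. Vehicle-only group served as control.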

Bone [10] = test: Antiosteoporotic activity in Sprague-Dawley rat [45Ca] pre-labeled bone assessed as inhibition of PTH-induced bone resorption after 96 hrs
Bone [11] = test: Antiosteoporotic activity in Sprague-Dawley rat [45Ca] pre-labeled bone assessed as inhibition of PTH-induced bone resorption after 96 hrs relative to control
Ishikawa [12] = test: Antiproliferative activity against human Ishikawa cells expressing estrogen receptor at 50 uM after 48 hrs by MTT assay; type: functional, cell-based
MDA-MB-231 [13] = test: Antiproliferative activity against estrogen receptor-deficient human MDA-MB-231 cells […] at 50 uM after 48 hrs by MTT assay; type: functional, cell-based
HEK293 [14] = test: Antiproliferative activity against human HEK293 cells at 50 uM after 48 hrs by MTT assay; type: cell-based; details: hek293, 48 h

| SMILES | IC50 (Ishikawa [1]) | IC50 (MDA-MB-231 [2]) | Activity (MCF7 [3]) | IC50 (MCF7 [4]) | IC50 (HEK293 [5]) | RBA (Rattus norvegicus [6]) | Activity (Rattus norvegicus [7]) | inhibition (INH) (Rattus norvegicus [8]) | Activity (Rattus norvegicus [9]) | T/C (Bone [10]) | inhibition (INH) (Bone [11]) | Activity (Ishikawa [12]) | Activity (MDA-MB-231 [13]) | Activity (HEK293 [14]) |
| --- | --- | --- | --- | --- | --- | --- | --- | --- | --- | --- | --- | --- | --- | --- |
| COc1ccc(C(CC(=O)c2ccccc2)SCCC(=O)O)cc1 (stereo not given) | 24 µM | 44 µM | inactive | – | – | – | – | – | – | – | – | – | – | – |
| O=C(CC(Sc1ccc(Cl)cc1)c1ccccc1)c1ccc(Cl)cc1 (stereo not given) | 24 µM | 31 µM | – | 28 µM | – | – | – | – | – | – | – | – | – | – |
| O=C(CC(Sc1ccc(O)cc1)c1ccccc1)c1ccc(OCCN2CCCC2)cc1 (stereo not given) | 16 µM | 27 µM | – | 28.6 µM | 27.5 µM | 0.67% | 101% | 18% | 60% | 0.902 | 9.8% | – | – | – |
| O=C(CC(Sc1ccc(O)cc1)c1cccc(O)c1)c1ccc(OCCN2CCCCC2)cc1 (stereo not given) | 17 µM | 19 µM | – | 12.2 µM | 65.8 µM | 4.47% | 79% | 31% | 100% | 0.812 | 18.8% | – | – | – |
| CCSC(CC(=O)c1ccc(OCCN2CCCC2)cc1)c1ccccc1 (stereo not given) | > 50 µM | > 50 µM | – | 27 µM | 29.2 µM | 0.191% | 152% | 9% | 100% | 0.963 | 3.7% | – | – | – |
| O=C(CC(Sc1ccccc1)c1ccccc1)c1ccc(O)cc1 (stereo not given) | – | 38 µM | – | 24 µM | – | – | – | – | – | – | – | inactive | – | – |
| Cc1ccc(SC(CC(=O)c2ccccc2)c2ccccc2)cc1 (stereo not given) | – | – | inactive | – | – | – | – | – | – | – | – | inactive | inactive | – |
| COc1ccc(C(CC(=O)c2ccc(Cl)cc2)Sc2ccccc2)cc1 (stereo not given) | 25 µM | – | inactive | – | – | – | – | – | – | – | – | – | inactive | – |
| CSC(CC(=O)c1ccccc1)c1ccccc1 (stereo not given) | 25 µM | – | – | 25 µM | – | – | – | – | – | – | – | – | inactive | – |
| COc1ccc(C(CC(=O)c2ccccc2)Sc2ccc(C)cc2)cc1 (stereo not given) | 17 µM | 45 µM | – | 23 µM | – | – | – | – | – | – | – | – | – | – |
| O=C(CC(Sc1ccccc1)c1ccccc1)c1cccc([N+](=O)[O-])c1 (stereo not given) | 21 µM | 38 µM | – | 25 µM | – | – | – | – | – | – | – | – | – | – |
| O=C(CC(Sc1ccccc1)c1ccccc1)c1cccc(Cl)c1 (stereo not given) | 29 µM | 32 µM | – | 29 µM | – | – | – | – | – | – | – | – | – | – |
| CN(C)CCOc1ccc(C(=O)CC(Sc2ccccc2)c2ccccc2)cc1 (stereo not given) | 20 µM | 27 µM | – | > 50 µM | – | 0.157% | 174% | 12% | inactive | 0.863 | 13.7% | – | – | Non-toxic |
| COc1ccc(C(=O)CC(Sc2ccc(Cl)cc2)c2ccccc2)cc1 (stereo not given) | 22 µM | – | inactive | – | – | – | – | – | – | – | – | – | inactive | – |
| COc1ccc(C(=O)CC(Sc2ccc(C)cc2)c2ccc(OC)cc2)cc1 (stereo not given) | – | 28 µM | – | 18 µM | – | – | – | – | – | – | – | inactive | – | Non-toxic |
| COc1ccc(C(CC(=O)c2ccccc2)Sc2ccc(Cl)cc2)cc1 (stereo not given) | 22 µM | 36 µM | – | 25 µM | – | – | – | – | – | – | – | – | – | – |
| O=C(CC(Sc1ccc(O)cc1)c1ccccc1)c1ccc(OCCN2CCCCC2)cc1 (stereo not given) | 16.2 µM | 16.5 µM | – | 9.6 µM | 75.2 µM | 5.27% | 58% | 34% | 100% | 0.787 | 21.3% | – | – | – |
| COc1ccc(C(=O)CC(Sc2ccccc2)c2ccccc2)cc1 (stereo not given) | – | 41 µM | – | 29 µM | – | – | – | – | – | – | – | inactive | – | – |
